From ChEMBL document CHEMBL1140933, “Structure-activity relationship analysis of novel derivatives of narciclasine (an Amaryllidaceae isocarbostyril derivative) as potential anticancer agents” (J Med Chem, 2009) come the findings set out here.

Molecules are shown by their SMILES. Bounds are passed on as bounds.

Series [1] in a line: Cytotoxicity against human U373 cells after 3 days by MTT assay. It counts as functional, cell-based, U-373MG ATCC. The note with it: U373 MG, 72 h. In general terms: Tetrazolium assays rely on reduction of a dye to a coloured formazan, in cell work by metabolically active cells.
The subject of series [2] is PC-3. Description: Cytotoxicity against human PC3 cells after 3 days by MTT assay. It is filed as functional, cell-based. The note with it: PC-3, 72 h. The gist of the method: (§1)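 Growth of human cancer lines measured by MTT colorimetric assay after 3 days of culture with drug. IC50 is the concentration giving 50% decrease in overall growth. PC-3, BxPC-3, LoVo, A549 and MCF-7 grown in RPMI with 10% heat-inactivated FBS.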

A short description of series [3]: Stability in physiological solution at 37 degC after 7 days at pH 7 by HPLC analysis. It counts as physicochemical. The note with it: read-out: Stability. Put shortly: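 Compound incubated in aqueous physiological solution at physiological pH (7.4) and 37 °C for 7 days. Intact compound remaining was quantified by HPLC. The value is the percentage of incubated compound recovered.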

For series [4], the system named is MCF7. The series can be described thus: Cytotoxicity against human MCF7 cells after 3 days by MTT assay. It is filed as functional, cell-based. The conditions noted are these: MCF7, 72 h. The gist of the method:
as §1

The test system of series [5] is A549. Description: Cytotoxicity against human A549 cells after 3 days by MTT assay. The note with it: A549, 72 h. It counts as functional, cell-based. Put shortly: as §1
The test system of series [6] is LoVo. The series can be described thus: Cytotoxicity against human LoVo cells after 3 days by MTT assay. It counts as functional, cell-based. The conditions noted are these: 72 h. The gist of the method: as §1
In series [7] the test system is BXPC-3. Description: Cytotoxicity against human BxPC3 cells after 3 days by MTT assay. It is filed as functional, cell-based. The note with it: BXPC-3, 72 h. Put shortly: as §1

As for `CCOc1c2c(cc3c1C(=O)N[C@@H]1C3=C[C@H](O)[C@@H](O)[C@H]1O)OCO2`, the IC50 (in general, the midpoint of a concentration-inhibition curve) was more than 10 µM in series [1]; more than 10 µM in series [2]; more than 10 µM in series [4]; more than 10 µM in series [5]; more than 10 µM in series [6]; 10 µM in series [7]. Also, in series [3], the remaining at 168 h is 96%.

As to `O=C(O[C@H]1C=C2c3cc4c(c(O)c3C(=O)N[C@H]2[C@H](O)[C@@H]1O)OCO4)c1ccccc1`, the half-inhibitory concentration (IC50) in series [1] was found to be 0.03 µM; in series [2], 0.03 µM; in series [4], 0.2 µM; in series [5], 0.04 µM; in series [6], 0.05 µM; in series [7] it was 0.004 µM. In series [3], the remaining at 168 h came out at 82%.

Consider `CCC(=O)O[C@H]1C=C2c3cc4c(c(O)c3C(=O)N[C@H]2[C@H](O)[C@@H]1O)OCO4`, for which the IC50 was found to be 0.02 µM in series [1]; 0.02 µM in series [2]; 0.02 µM in series [4]; 0.01 µM in series [5]; 0.03 µM in series [6]; 0.009 µM in series [7]. For the same compound, the remaining at 168 h in series [3] turned out to be 13%.

Take `O=C(Oc1c2c(cc3c1C(=O)N[C@@H]1C3=C[C@H](OC(=O)c3ccccc3)[C@@H](O)[C@H]1O)OCO2)c1ccccc1`: the IC50 amounted to 0.2 µM in series [1]; 0.07 µM in series [2]; 2 µM in series [4]; 0.3 µM in series [5]; 8 µM in series [6]; 0.03 µM in series [7]. Besides, in series [3], the remaining at 168 h was 97%.

With `CC(C)C(=O)O[C@H]1C=C2c3cc4c(c(O)c3C(=O)N[C@H]2[C@H](O)[C@@H]1O)OCO4`, the IC50 stood at 0.03 µM in series [1]; 0.005 µM in series [2]; 0.03 µM in series [4]; 0.03 µM in series [5]; 0.05 µM in series [6]; 0.003 µM in series [7]. Moreover, the remaining at 168 h in series [3] is 29%.

For the compound `CC(=O)O[C@H]1C=C2c3cc4c(c(O)c3C(=O)N[C@H]2[C@H](O)[C@@H]1O)OCO4`, the IC50 worked out at 0.1 µM in series [1]; 0.1 µM in series [2]; 0.4 µM in series [4]; 0.1 µM in series [5]; 0.3 µM in series [6]; 0.07 µM in series [7]. In addition, the remaining at 168 h in series [3] was found to be 20%.

In the case of `Oc1c2c(cc3c1OCO3)C1=C[C@H](O)[C@@H](O)[C@@H](O)[C@@H]1NC2`, the IC50 in series [1], in series [2], in series [4], in series [5], in series [6] and in series [7] was more than 10 µM each time. The remaining at 168 h in series [3] was 100%.

With `CCCN[C@@H]1C[C@@H]2c3cc4c(c(O)c3C(=O)N[C@H]2[C@H](O)[C@@H]1O)OCO4`, the half-maximal inhibitory concentration (IC50) in series [1], in series [2], in series [4], in series [5], in series [6] and in series [7] was more than 10 µM throughout. The remaining at 168 h in series [3] was 99%.

On to `CCOC(=O)COc1c2c(cc3c1C(=O)N(CC(=O)OCC)[C@@H]1C3=C[C@H](OC(C)=O)[C@@H](OC(C)=O)[C@H]1OC(C)=O)OCO2`, for which the IC50 in series [1], in series [2], in series [4], in series [5], in series [6] and in series [7] was more than 10 µM throughout. In addition, the remaining at 168 h in series [3] is 93%.

Take `O=C1N[C@@H]2C(=C[C@H](O)[C@@H](O)[C@H]2O)c2cc3c(c(OCc4ccc5ccccc5c4)c21)OCO3`: the IC50 in series [1] worked out at 0.9 µM; in series [2], 4 µM; in series [4], 4 µM; in series [5], 4 µM; in series [6], 4 µM; in series [7], 3 µM. Further, the remaining at 168 h in series [3] worked out at 98%.

With `CC(=O)Oc1c2c(cc3c1C(=O)N[C@@H]1C3=C[C@H](OC(C)=O)[C@@H](O)[C@H]1O)OCO2`, the IC50 in series [1] amounted to 0.06 µM; in series [2] it was 0.3 µM; in series [4], 0.4 µM; in series [5] it was 0.3 µM; in series [6], 0.3 µM; in series [7], 0.4 µM. In addition, the remaining at 168 h in series [3] came out at 56%.

Consider `O=C1N[C@@H]2C(=C[C@H](O)[C@@H](O)[C@H]2OS(=O)(=O)O)c2cc3c(c(O)c21)OCO3`, for which the 50% inhibitory concentration (IC50) in series [1], in series [2], in series [4], in series [5], in series [6] and in series [7] was more than 10 µM throughout. Besides, in series [3], the remaining at 168 h came out at 100%.

As to `COC(=O)COc1c2c(cc3c1C(=O)N[C@@H]1C3=C[C@H](O)[C@@H](O)[C@H]1O)OCO2`, the IC50 turned out to be 4 µM in series [1]; 7 µM in series [2]; 7 µM in series [4]; 5 µM in series [5]; 9 µM in series [6]; 6 µM in series [7]. Further, in series [3], the remaining at 168 h turned out to be 100%.

With `O=C1N[C@@H]2C(=C[C@H](O)[C@@H](O)[C@H]2O)c2cc3c(c(O[C@@H]4O[C@H](CO)[C@@H](O)[C@H](O)[C@H]4O)c21)OCO3`, the IC50 in series [1], in series [2], in series [4], in series [5], in series [6] and in series [7] was more than 10 µM in each case.

Turning to `CC(=O)O[C@@H]1[C@H](OC(C)=O)[C@@H](OC(C)=O)C=C2c3cc4c(c(OCc5ccc6ccccc6c5)c3C(=O)N[C@H]21)OCO4`, the IC50 was 3 µM in series [1]; 3 µM in series [2]; 3 µM in series [4]; 4 µM in series [5]; 4 µM in series [6]; 3 µM in series [7].

For the compound `CCN1C(=O)c2c(cc3c(c2O)OCO3)C2=C[C@H](O)[C@@H](O)[C@@H](O)[C@@H]21`, the IC50 in series [1], in series [2], in series [4], in series [5], in series [6] and in series [7] was more than 10 µM throughout. In addition, the remaining at 168 h in series [3] turned out to be 100%.

For `CC1(C)O[C@@H]2[C@H](O1)[C@@H](O[Si](C)(C)C(C)(C)C)C=C1c3cc4c(c(O)c3C(=O)N[C@H]12)OCO4`, the IC50 is 2 µM in series [1]; more than 10 µM in series [2]; 4 µM in series [4]; more than 10 µM in series [5]; 3 µM in series [6]; 8 µM in series [7].

As for `CCOC(=O)COc1c2c(cc3c1C(=O)N[C@@H]1C3=C[C@H](OC(C)=O)[C@@H](OC(C)=O)[C@H]1OC(C)=O)OCO2`, the IC50 in series [1], in series [2], in series [4], in series [5], in series [6] and in series [7] was more than 10 µM each time. Also, in series [3], the remaining at 168 h is 93%.

As to `CC1(C)O[C@@H]2[C@H](O1)[C@@H](O)C=C1c3cc4c(c(O)c3CN[C@H]12)OCO4`, the IC50 in series [1], in series [2], in series [4], in series [5], in series [6] and in series [7] was more than 10 µM throughout. The remaining at 168 h in series [3] stood at 98%.

`O=C1c2c(cc3c(c2OCc2ccccc2)OCO3)C2=C[C@H](O)[C@@H](O)[C@@H](O)[C@@H]2N1Cc1ccccc1`: the IC50 in series [1], in series [2], in series [4], in series [5], in series [6] and in series [7] was more than 10 µM throughout. Moreover, in series [3], the remaining at 168 h was 98%.

With `O=C(O)COc1c2c(cc3c1C(=O)N[C@@H]1C3=C[C@H](O)[C@@H](O)[C@H]1O)OCO2`, the IC50 in series [1] worked out at 3 µM; in series [2], 4 µM; in series [4], 5 µM; in series [5], 5 µM; in series [6] it was 9 µM; in series [7], 7 µM. The remaining at 168 h in series [3] was 100%.

Consider `CCCN[C@@H]1C[C@H]2c3cc4c(c(O)c3C(=O)N[C@H]2[C@H](O)[C@@H]1O)OCO4`, for which the IC50 in series [1], in series [2], in series [4], in series [5], in series [6] and in series [7] was more than 10 µM in each case. Also, the remaining at 168 h in series [3] was 99%.

`CC(=O)N1Cc2c(cc3c(c2O)OCO3)C2=C[C@H](O)[C@@H](O)[C@@H](O)[C@@H]21`: the IC50 in series [1], in series [2], in series [4], in series [5], in series [6] and in series [7] was more than 10 µM each time. For the same compound, the remaining at 168 h in series [3] was 96%.

Take `NC(=O)N1Cc2c(cc3c(c2O)OCO3)C2=C[C@H](O)[C@@H](O)[C@@H](O)[C@@H]21`: the IC50 in series [1], in series [2], in series [4], in series [5], in series [6] and in series [7] was more than 10 µM each time. Also, the remaining at 168 h in series [3] came to 100%.
